Bioassay records (PubChem BioAssay)
Most compounds without a hit are left out; they make up all but 2.1% or so of the library.
Mot1-301 SUMO: inhibitors of SUMOylation pathway: yeast Mot1-301 growth rescue. S. cerevisiae Mot1-301 growth rescue, ATP luminescence, 38.5C; percent above DMSO median, 100 means doubled. growth rescue, % at 18.8 µM. actives 1% (n = 320,000). AID 2716;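 active = every valid replicate shows activation above 250% relative to neutral control wells; inactive = the rest, any valid replicate at or below 250%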;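 note: OY570 slx delta 5 strain wells were the positive control but not used for scaling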
UCH37 inh: inhibitors of human deubiquitinating enzyme UCH37; Q9Y5K5; inhibition, % (no concentration beside the values); purified proteasome/UCH37, Ub-AMC cleavage fluorescence; actives 0.33% (n = 330,000);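 active = mean inhibition over replicate wells above about 20%, limit read from the data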;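 note: 0% = compound-free wells with enzyme and 100% = wells lacking proteasome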
Target sequence (Q9Y5K5 whole entry, looked up): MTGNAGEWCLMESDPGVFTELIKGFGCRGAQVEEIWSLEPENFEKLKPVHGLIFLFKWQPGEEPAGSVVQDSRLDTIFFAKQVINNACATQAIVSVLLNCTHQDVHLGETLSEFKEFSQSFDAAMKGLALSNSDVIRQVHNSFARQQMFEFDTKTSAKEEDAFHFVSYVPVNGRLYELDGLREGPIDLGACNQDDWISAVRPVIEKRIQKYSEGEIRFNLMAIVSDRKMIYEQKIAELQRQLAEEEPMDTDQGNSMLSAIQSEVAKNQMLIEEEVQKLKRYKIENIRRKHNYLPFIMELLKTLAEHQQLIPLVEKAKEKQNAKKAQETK
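Test system – human UCH37 enzyme supplied as purified proteasome complex · Incubation – 30 min preincubation with enzyme, 25 min cleavage at room temperature · Detection – AMC fluorescence from Ub-AMC cleavage, excitation 355 nm, emission 460 nm · Benchmarks – no-proteasome wells (full inhibition) and compound-free wells (no inhibition)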
cardiac RTF act: increases calcium sensitivity of human cardiac regulated thin filaments; AID 493008; P19429+P45379; IANBD-labeled TnC RTF fluorescence at EC20 calcium; 0% EC20 calcium, 100% full calcium; actives 0.24% (n = 340,000); activation, % at 7.2 µM;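 active = activation above the mean over all tested compounds plus 3 SD, cut at about 30% in these data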;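 note: rise in fluorescence read as greater calcium sensitivity of cardiac thin filaments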
Efflux pump inh: blocks antifungal efflux pumps in multiplex yeast assay; actives 0.44% (n = 330,000); AID 485275; inhibition, % at 10 µM; S. cerevisiae Candida pump triplex, Nile Red efflux;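 active = plate passing quality check with inhibition over a set limit, or well fluorescence over plate mean plus 4 SD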;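 note: Nile Red retained in pooled yeast measured as flow cytometry median fluorescence; 0% = buffer negative control and 100% = Enniatin B positive control; higher means more Nile Red kept so more efflux inhibition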
Cardiac RTF inh: cardiac RTF calcium desensitization | P19429+P45379 | IANBD-labeled cardiac RTF, Ca2+ fluorescence | inhibition, % at 7.15 µM | actives 0.12% (n = 340,000) | AID 493244;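 active = inhibition above the mean inhibition of all tested compounds plus 3 SD, cut at about 17% in these data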;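 note: assay run at fixed EC70 calcium of 1.6 mM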
ARNT TACC3 PPI: ARNT/TACC3 interaction disruption | Q9Y6A5 | AlphaScreen His-ARNT PAS-B/GST-TACC3 binding, luminescence; TACC3 fragment carries E629A point mutation | inhibition, % at 9.99 µM | actives 0.66% (n = 390,000) | AID 623870;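 active = mean inhibition of replicates at least 50% and at least half of replicates each reaching 50%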;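 note: 0% = complete ARNT plus TACC3 wells and 100% = ARNT alone without TACC3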
Cmpd fluor yeast: counter-screen for efflux pump inhibitors: compound fluorescence; shares compounds with Efflux pump inh; S. cerevisiae AD/pABC3, flow cytometry; fluorescence ratio to DMSO, % at 10 µM; actives 4% (n = 1,700); AID 588517;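 active = fluorescence ratio to DMSO above its plate's cutoff, the plate mean ratio plus 5 SD, cut at about 210% in these data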;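 note: unstained yeast with no Nile Red so the signal is compound autofluorescence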
CaMdr1 efflux inh: blocks the Candida albicans Mdr1 efflux pump in yeast. S. cerevisiae AD/CaMDR1, Nile Red efflux, flow cytometry. actives 1% (n = 1,700). inhibition, % at 10 µM. AID 588518. shares compounds with Efflux pump inh; in the data active = inhibition above about 26%;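 note: 0% = DMSO vehicle and 100% = reference inhibitor; higher means more Nile Red retained so more efflux inhibition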
Cdr2 pump inh: blocks the Candida albicans Cdr2 efflux pump in yeast; shares compounds with Efflux pump inh; S. cerevisiae AD/CaCDR2, Nile Red retention, flow cytometry; Nile Red retention ratio vs DMSO, % at 10 µM; actives 4% (n = 1,700); AID 588520; in the data active = Nile Red retention ratio vs DMSO above about 190%;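 note: higher ratio means more blocking of Cdr2 efflux of the dye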
CaCdr1 efflux inh: Candida Cdr1 efflux pump inhibition. actives 1% (n = 1,700). S. cerevisiae AD/CaCDR1, Nile Red efflux, flow cytometry. shares compounds with Efflux pump inh. inhibition, % at 10 µM;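 active = inhibition above the screen-wide mean plus twice its standard deviation, cut at about 32% in these data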
* marks the source's active call; other numbers are inactive results; i = inactive; / = no result shown; + = active, no number.

SMILES	Mot1-301 SUMO	UCH37 inh	cardiac RTF act	Efflux pump inh	Cardiac RTF inh	ARNT TACC3 PPI	Cmpd fluor yeast	CaMdr1 efflux inh	Cdr2 pump inh	CaCdr1 efflux inh
Cn1c(Cl)c(C=NOC(=O)C2CC2)c2ccccc21	/	1	/	/	/	/	/	/	/	/
CCOc1cccc(-c2nc(C(N)=O)c3[nH]c(=O)n(-c4cccc(Cl)c4)c3n2)c1O	-7	5	-1	0	-2	-2	105	0	123	0
O=C1C(Cc2ccccc2)Nc2ncnc(N3CCN(c4ccccc4)CC3)c2N1Cc1ccc(Cl)cc1 (centres undefined)	-1	1	-7	104*	-11	-11	104	109*	101	89*
C[C@@H]1CN(C(=O)c2cc(COc3cccc(C(F)(F)F)c3)on2)C[C@H](C)O1	-5	2	5	0.5*	9	/	98	0	105	0
CC(=NNC(=O)COc1cccc(C)c1)c1ccc2ccccc2c1O	/	-86	/	/	/	/	/	/	/	/
CCC(Sc1nc2cc(OC)c(OC)cc2c(=O)n1CCc1ccc(OC)c(OC)c1)C(=O)NCCOC (centres undefined)	7	5	5	1.3*	-2	7	93	0	107	0
Cc1ccccc1OCCC(=O)OCC(=O)c1c(N)n(CC(C)C)c(=O)n(C)c1=O	-11	2	-2	6.2*	-10	-2	99	0	96	0
COc1cc(OC)c(C2C(C(=O)Nc3ccc(C)cc3C)=C(C)Nc3ncnn32)cc1OC (centres undefined)	-22	3	2	0.8*	-3	-3	99	0	108	0
O=C(CSc1nnc(CN2CCOCC2)n1-c1ccccc1)Nc1ccc(Cl)cc1	-6	2	-2	0	-8	-2	/	/	/	/
Cc1cccc(C=NNc2nncc3ccccc23)c1	/	6	/	/	/	/	/	/	/	/
COc1cc(C=NN=C(N)c2nonc2N)cc(OC)c1O	/	11	/	/	/	/	/	/	/	/
CCN(CC)c1ccc2cc(-c3nc(-c4ccc(OC)cc4)cs3)c(=O)oc2c1	0	2	/	6.0*	/	/	640*	1	732*	2
Cc1cc(C(=O)NN=C/C=C/c2ccccc2[N+](=O)[O-])c(C)o1	/	8	/	/	/	/	/	/	/	/
CCC(=O)Nc1nc(C)c(-c2csc(Nc3cccc(C(=O)O)c3)n2)s1	-3	-1	1	0	9	-4	/	/	/	/
CCOc1ccc(CCNC(=O)COC(=O)c2cc([N+](=O)[O-])ccc2N2CCOCC2)cc1OCC	-11	12	5	9.2*	-3	1	81	0	87	0
CC1=C(C(=O)Nc2ccccc2)C(c2cccc([N+](=O)[O-])c2)Nc2nc3ccccc3n21 (centres undefined)	44	7	-1	1.4*	-2	9	109	0	109	0
N#C/C(=C\c1ccc(O)c(O)c1)C(=O)Nc1cccc2ncccc12	-1	/	-4	1	6	14	107	0	114	0
Cc1nnc(SCc2ccc([N+](=O)[O-])cc2)o1	-9	1	-5	1.0*	6	0	110	0	106	0
COc1ccc(N/C=C/C(=O)c2ccc(Cl)cc2)cc1	3	-5	0	15*	-2	1	94	0	100	0
O=C(O)CC/C(=N\NC(=O)c1ccccc1Br)c1ccccc1	11	/	6	18*	-10	2	103	0	98	0
Cn1c(=O)c2c(ncn2CC(=O)N2CCCc3ccccc32)n(C)c1=O	17	-1	-2	0	-15	-12	/	/	/	/
Nc1nonc1NN=Cc1ccccc1	/	6	/	/	/	/	/	/	/	/
Cc1ccccc1C(=O)Nc1cccc(C(=O)NN=Cc2cc(Cl)cc([N+](=O)[O-])c2O)c1	/	3	/	/	/	/	/	/	/	/
COc1ccc(CC(=O)NN=Cc2cccs2)cc1OC	/	3	/	/	/	/	/	/	/	/
CCCCOC(=O)/C(=C/c1cn(C)c2ccccc12)NC(=O)c1ccc(OC)cc1	-8	-1	1	0	-1	-2	/	/	/	/
SMILES	Mot1-301 SUMO	UCH37 inh	cardiac RTF act	Efflux pump inh	Cardiac RTF inh	ARNT TACC3 PPI	Cmpd fluor yeast	CaMdr1 efflux inh	Cdr2 pump inh	CaCdr1 efflux inh
CCCCNC(=O)C(Cc1ccccc1)NS(=O)(=O)c1ccc2c(c1)c(=O)n(C)c(=O)n2C (centres undefined)	-7	2	-1	1.8*	-5	4	100	0	87	0
COc1ccc(C2=CSC(N=Cc3ccc(F)cc3)=NN2)cc1	/	-2	/	/	/	/	/	/	/	/
O=C(COc1ccc2ccccc2c1)NN=CC1CC=CCC1 (centres undefined)	/	5	/	/	/	/	/	/	/	/
Cc1cc2c([nH]c3ccccc32)c2c1OC(C)(C)C=C2	290	3	8	1.5*	-6	28	96	0	104	0
Cc1ccc(C=NNC(=O)c2nnn(-c3nonc3N)c2-c2cccs2)cc1	/	-4	/	/	/	/	/	/	/	/
Oc1[nH]c2ccccc2c1N=Nc1ccccc1	39	6	17	0	-18	-1	/	/	/	/
O=C(O)COc1ccccc1C=NNC(=O)c1cc2ccccc2cc1O	/	12	/	/	/	/	/	/	/	/
O=[N+]([O-])c1ccccc1C=Nn1c(C(F)(F)F)n[nH]c1=S	/	4	/	/	/	/	/	/	/	/
N#CC(C#N)=C1C=C2C=C(N3CCCCCC3)CCC2CC1 (centres undefined)	/	4	+	/	i	/	258*	2	271*	1
Cc1ccc(S(=O)(=O)Nc2cc(-c3ccccc3)nn2C)cc1	-1	3	/	0.5*	/	/	97	0	98	0
Cc1cc(C)c(C(=O)CSC2=NC(N)=C(C#N)C3(CCCCC3)C2C(N)=O)cc1C (centres undefined)	9	4	4	1.3*	-8	6	100	0	107	0
CCC1CCCCN1C(=O)c1cc2c(=O)n3cccc(C)c3nc2s1 (centres undefined)	1	-232	-2	1.7*	0	-1	107	0	95	0
Cc1nn(-c2ccccc2)c(N2CCCC2)c1C=NNC(=O)c1ccccc1O	/	-6	/	/	/	/	/	/	/	/
CC(Cc1ccccc1)=NNC(=O)C1CCCCC1	/	3	/	/	/	/	/	/	/	/
